Measurements as given in ChEMBL document CHEMBL2040797, “Synthesis of benzimidazoles bearing oxadiazole nucleus as anticancer agents” (2012).

Assays:
Type in all cases: functional
SN12C = assay: Cytotoxicity against human SN12C cells after 48 hrs by sulforhodamine B assay
Procedure, shortened: (§1)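 NCI 60-panel screen. Cells were grown in RPMI 1640 with 5% FBS and L-glutamine and plated at 5000–40,000 cells/well according to doubling time. They were preincubated 24 h at 37 °C, 5% CO2, then exposed 48 h to five 10-fold dilutions. Adherent cells were fixed with cold TCA, final 10%; suspension cells were fixed after settling. Cells were stained with 0.4% SRB and read at 515 nm. Tz/C/Ti growth curves gave GI50, TGI and LC50.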

HOP-62 = assay: Growth inhibition of human HOP62 cells at 10 uM after 48 hrs by sulforhodamine B assay; conditions: HOP-62, 48 h, read-out: GI
Procedure, shortened: (§2)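 NCI one-dose primary screen at 10 (printed mM) across the 60-line panel. Cells in RPMI 1640 with 5% FBS and 2 mM L-glutamine, plated at 5000–40,000 cells/well and incubated 24 h before dosing. Exposure 48 h at 37 °C, 5% CO2. Adherent cells were fixed with cold TCA, suspension cells fixed after settling. SRB stain, absorbance 515 nm. Reported as percent growth of treated cells relative to control.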

TK-10 = assay: Growth inhibition of human TK10 cells at 10 uM after 48 hrs by sulforhodamine B assay; conditions: TK-10, 48 h, read-out: GI
Procedure, shortened: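 NCI-60 single-dose screen. Cells grown in RPMI 1640 with 5% FBS and L-glutamine, plated at 5000–40,000 cells/well by doubling time, and preincubated 24 h at 37 °C, 5% CO2. Compound stocks in DMSO, added at one concentration, then incubated 48 h. Adherent cells fixed with cold TCA (10% final), stained with 0.4% SRB, dye solubilized in 10 mM Tris base, A515 read. Reported as percent growth relative to untreated control.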

LOX IMVI = assay: Cytotoxicity against human LOXIMVI cells after 48 hrs by sulforhodamine B assay; procedure, shortened: as §1
BT-549 = assay: Cytotoxicity against human BT549 cells after 48 hrs by sulforhodamine B assay; conditions: BT-549, 48 h; procedure, shortened: as §1
OVCAR-3 [1] = assay: Cytotoxicity against human OVCAR3 cells after 48 hrs by sulforhodamine B assay; conditions: OVCAR-3, 48 h; procedure, shortened: as §1
OVCAR-3 [2] = assay: Growth inhibition of human OVCAR3 cells at 10 uM after 48 hrs by sulforhodamine B assay; conditions: OVCAR-3, 48 h, read-out: GI; procedure, shortened: as §2
[3] = Cytotoxicity against human Hs 578T cells after 48 hrs by sulforhodamine B assay; procedure, shortened: as §1
786-0 = assay: Cytotoxicity against human 786-0 cells after 48 hrs by sulforhodamine B assay; conditions: 786-0, 48 h; procedure, shortened: as §1
T47D = assay: Cytotoxicity against human T47D cells after 48 hrs by sulforhodamine B assay; procedure, shortened: as §1
[4] = read-out: LC50 (the source's name)

## O=C(CCc1nnc(-c2ccc(Cl)cc2Cl)o1)c1nc2ccccc2[nH]1
SN12C
  GI50: 6.22 µM
  TGI: 56.9 µM
SN12C; [4]
  CC50: 100 µM
HOP-62
  inhibition of growth at 10 µM: 28.4%
TK-10
  inhibition of growth at 10 µM: 36%
LOX IMVI
  GI50: 4.03 µM
  TGI: 39.8 µM
LOX IMVI; [4]
  CC50: 100 µM
BT-549
  GI50: 7.54 µM
  TGI: 92.5 µM
BT-549; [4]
  CC50: 100 µM
OVCAR-3 [1]
  GI50: 5.63 µM
  TGI: 24.8 µM
OVCAR-3 [1]; [4]
  CC50: 90.7 µM
OVCAR-3 [2]
  inhibition of growth at 10 µM: 33.6%
[3]
  GI50: 9.71 µM
  TGI: 93.9 µM
[3]; [4]
  CC50: 100 µM
786-0
  GI50: 10.7 µM
  TGI: 45.5 µM
786-0; [4]
  CC50: 100 µM
T47D
  GI50: 3.34 µM
  TGI: 60 µM
T47D; [4]
  CC50: 100 µM
